# Laboratory results: ChEMBL document CHEMBL1914440, “Discovery of potent, selective, and orally bioavailable alkynylphenoxyacetic acid CRTH2 (DP2) receptor antagonists for the treatment of allergic inflammatory diseases” (J Med Chem, 2011)
# Target: T1, Prostaglandin D2 receptor 2 (Homo sapiens, UniProt Q9Y5Y4)
# T1 sequence (Q9Y5Y4 whole entry): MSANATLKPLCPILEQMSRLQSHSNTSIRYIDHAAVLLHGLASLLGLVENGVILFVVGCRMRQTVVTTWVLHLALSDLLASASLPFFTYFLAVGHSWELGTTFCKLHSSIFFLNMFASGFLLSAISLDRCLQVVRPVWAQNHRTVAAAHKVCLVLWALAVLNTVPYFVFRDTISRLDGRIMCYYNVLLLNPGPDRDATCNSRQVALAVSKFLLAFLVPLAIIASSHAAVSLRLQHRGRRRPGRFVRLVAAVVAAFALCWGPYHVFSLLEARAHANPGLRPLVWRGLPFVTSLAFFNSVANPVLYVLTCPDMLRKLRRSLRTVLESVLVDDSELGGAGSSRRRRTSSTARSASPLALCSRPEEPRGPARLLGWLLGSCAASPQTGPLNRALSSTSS
# Test: Displacement of [3H]PGD2 from human CRTH2 expressed in chinese hamster CHO cells by liquid scintillation counting
# Type: cell-based
# In short: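 Scintillation proximity competition assay: 2–5 μg human CRTH2 cell membranes, 1.5 nM [3H]PGD2, WGA-SPA beads, 10 mM HEPES/KOH pH 7.4, 10 mM MnCl2, protease inhibitors, 1% DMSO; 90 min, room temperature, shaking. Nonspecific binding defined with 1 μM PGD2. Ki by Cheng–Prusoff, mean of ≥3 independent dose–response experiments.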
row,Compound,Ki
1,CCCS(=O)(=O)c1cc(C#Cc2cc(Cl)ccc2OCC(=O)O)c(C)cc1NC(C)=O,0.0013 µM
2,O=C(O)COc1ccc(Cl)cc1C#Cc1ccc(Cl)cc1,0.06 µM
3,Cc1ccc(S(=O)(=O)N(C)CCN(C)C)cc1C#Cc1cc(Cl)ccc1OCC(=O)O,0.369 µM
4,Cc1ccc(S(=O)(=O)Cc2ccccc2)cc1C#Cc1cc(Cl)ccc1OCC(=O)O,0.005 µM
5,CS(=O)(=O)c1cc(C#Cc2cc(Cl)ccc2OCC(=O)O)ccc1-c1ccccc1,0.005 µM
6,O=C(O)COc1ccc(Cl)cc1C#Cc1ccccn1,1.12 µM
7,CN(C)S(=O)(=O)c1cccc(C#Cc2cc(Cl)ccc2OCC(=O)O)c1,0.014 µM
8,CCCS(=O)(=O)c1cccc(C#Cc2cc(C(F)(F)F)ccc2OCC(=O)O)c1,0.01 µM
9,CCCS(=O)(=O)c1ccc(C)c(C#Cc2cc(Cl)ccc2OC(CC)C(=O)O)c1 (stereo not given),0.03 µM
10,CCS(=O)(=O)c1ccc(C)c(C#Cc2cc(Cl)ccc2OCC(=O)O)c1,0.0086 µM
11,CC(C)(C)N1C(=O)c2ccc(C#Cc3cc(Cl)ccc3OCC(=O)O)cc2S1(=O)=O,0.014 µM
12,CCCS(=O)(=O)c1ccc(F)c(C#Cc2cc(Cl)ccc2OC(C)C(=O)O)c1 (stereo not given),0.003 µM
13,Cn1ccnc1C#Cc1cc(Cl)ccc1OCC(=O)O,1.47 µM
14,O=C(O)COc1ccc(Cl)cc1C#Cc1cccc(C(F)(F)F)c1,0.092 µM
15,COC1c2ccc(C#Cc3cc(Cl)ccc3OCC(=O)O)cc2S(=O)(=O)C1(C)C (stereo not given),0.021 µM
16,O=C(O)COc1cc(F)ccc1C#Cc1ccccc1Cl,4.78 µM
17,CC1(C)C(=O)c2ccc(C#Cc3cc(Cl)ccc3OCC(=O)O)cc2S1(=O)=O,0.031 µM
18,COc1cccc(-c2ccc(C#Cc3cc(Cl)ccc3OCC(=O)O)cc2S(C)(=O)=O)c1,0.008 µM
19,Cc1ccc(S(=O)(=O)CCO)cc1C#Cc1cc(Cl)ccc1OCC(=O)O,0.019 µM
20,O=C(O)COc1ccc(Cl)cc1C#Cc1cccc(CO)c1F,0.041 µM
21,CC(C)S(=O)(=O)c1cc(C#Cc2cc(Cl)ccc2OCC(=O)O)ccc1C(=O)N1CCOCC1,0.087 µM
22,CCCS(=O)(=O)c1cccc(C#Cc2cc(-c3sc(C)nc3C)ccc2OCC(=O)O)c1,0.054 µM
23,CS(=O)(=O)Cc1cccc(C#Cc2cc(Cl)ccc2OCC(=O)O)c1,0.048 µM
24,Cc1ccc(S(=O)(=O)C(C)C)cc1C#Cc1cc(Cl)ccc1OCC(=O)O,0.006 µM
25,CS(=O)(=O)c1cc(C#Cc2cc(Cl)ccc2OCC(=O)O)ccc1-c1ccccc1Cl,0.0035 µM
26,O=C(O)COc1ccc(Cl)cc1C#Cc1ccccc1,0.108 µM
27,O=C(O)COc1ccc(Cl)cc1C#Cc1ccccc1F,0.047 µM

row,Compound,Ki
1,O=C(O)COc1ccc(Cl)cc1C#Cc1ccc(Cl)s1,0.183 µM
2,CCCS(=O)(=O)c1cccc(C#Cc2cc(-c3ccsc3)ccc2OCC(=O)O)c1,0.018 µM
3,Cc1ccc(S(=O)(=O)CCc2ccccc2)cc1C#Cc1cc(Cl)ccc1OCC(=O)O,0.007 µM
4,O=C(O)COc1ccc(Cl)cc1C#Cc1ccc2c(c1)S(=O)(=O)CC2,0.023 µM
5,O=C(O)COc1ccc(Cl)cc1C#Cc1ccccc1Cl,0.028 µM
6,COCc1ccc(C#Cc2cc(Cl)ccc2OCC(=O)O)c(F)c1,0.022 µM
7,CC(C)Cc1ccncc1C#Cc1cc(Cl)ccc1OCC(=O)O,0.0049 µM
8,CN(C)C(=O)c1cccc(C#Cc2cc(Cl)ccc2OCC(=O)O)c1,0.052 µM
9,Cc1cc[n+]([O-])cc1C#Cc1cc(Cl)ccc1OCC(=O)O,0.017 µM
10,CS(=O)(=O)c1cc(C#Cc2cc(Cl)ccc2OCC(=O)O)ccc1-c1ccc(C(F)(F)F)cc1,0.043 µM
11,COc1ccccc1C#Cc1cc(Cl)ccc1OCC(=O)O,0.19 µM
12,CCCS(=O)(=O)c1cccc(C#Cc2c(OCC(=O)O)ccc3ccccc23)c1,0.044 µM
13,COCc1ccc(F)c(C#Cc2cc(Cl)ccc2OCC(=O)O)c1,0.072 µM
14,O=C(O)COc1ccc(Cl)cc1C#Cc1ccncc1,0.601 µM
15,CCN(CC)S(=O)(=O)c1ccc(C)c(C#Cc2cc(Cl)ccc2OCC(=O)O)c1,0.0034 µM
16,CCN(CC)C(=O)c1ccc(C#Cc2cc(Cl)ccc2OCC(=O)O)cc1S(=O)(=O)C(C)C,0.046 µM
17,O=C(O)COc1ccc(Cl)cc1C#Cc1cncc(S(=O)(=O)NCCO)c1,0.301 µM
18,Cc1ccc(S(=O)(=O)N(C)CCCN(C)C)cc1C#Cc1cc(Cl)ccc1OCC(=O)O,0.287 µM
19,Cc1ccc(S(=O)(=O)N2CCN(C)CC2)cc1C#Cc1cc(Cl)ccc1OCC(=O)O,0.021 µM
20,N#Cc1ccc(OCC(=O)O)c(C#Cc2ccccc2Cl)c1,0.024 µM
21,CS(=O)(=O)Nc1cncc(C#Cc2cc(Cl)ccc2OCC(=O)O)c1,0.019 µM
22,Cc1ncccc1C#Cc1cc(Cl)ccc1OCC(=O)O,0.143 µM
23,Cc1ccc(OCC(=O)O)c(C#Cc2ccccc2Cl)c1,0.283 µM
24,CCCS(=O)(=O)c1cccc(C#Cc2cc(F)ccc2OCC(=O)O)c1,0.065 µM
25,O=C(O)COc1ccc(Cl)cc1C#Cc1ccccc1C(F)(F)F,0.024 µM
26,Cc1ccc(S(=O)(=O)NC(C)(C)C)cc1C#Cc1cc(Cl)ccc1OCC(=O)O,0.005 µM
27,O=C(O)COc1ccc(Cl)cc1C#Cc1cc(CO)ccc1F,0.073 µM

row,Compound,Ki
1,CCCc1ccncc1C#Cc1cc(Cl)ccc1OCC(=O)O,0.0043 µM
2,CS(=O)(=O)c1cc(C#Cc2cc(Cl)ccc2OCC(=O)O)ccc1-c1ccc(Cl)cc1,0.014 µM
3,CS(=O)(=O)c1cncc(C#Cc2cc(Cl)ccc2OCC(=O)O)c1,0.06 µM
4,Cc1ncc(S(=O)(=O)N(C)C)cc1C#Cc1cc(Cl)ccc1OCC(=O)O,0.041 µM
5,COC1(C)c2ccc(C#Cc3cc(Cl)ccc3OCC(=O)O)cc2S(=O)(=O)C1(C)C (stereo not given),0.025 µM
6,CC(C)S(=O)(=O)c1cc(C#Cc2cc(Cl)ccc2OCC(=O)O)ccc1C(=O)N(C)C,0.065 µM
7,CCCS(=O)(=O)c1cccc(C#Cc2cc(-c3cccs3)ccc2OCC(=O)O)c1,0.012 µM
8,O=C(O)COc1ccc(Cl)cc1C#Cc1ccc(F)cc1F,0.101 µM
9,CCN(Cc1cc(-c2ccc(OC)cn2)ccc1-c1cc(CC(=O)O)ccc1OC)C(=O)C1CC1,0.005 µM
10,CN(c1cccc(C#Cc2cc(Cl)ccc2OCC(=O)O)c1)S(C)(=O)=O,0.122 µM
11,CC1(O)c2ccc(C#Cc3cc(Cl)ccc3OCC(=O)O)cc2S(=O)(=O)C1(C)C (stereo not given),0.028 µM
12,O=C(O)COc1ccc(Cl)cc1C#Cc1ccc2c(c1)S(=O)(=O)C=C2,0.025 µM
13,Cc1ccncc1C#Cc1cc(Cl)ccc1OCC(=O)O,0.025 µM
14,CS(=O)(=O)c1ccc(C#Cc2cc(Cl)ccc2OCC(=O)O)cc1,0.086 µM
15,CN(c1cncc(C#Cc2cc(Cl)ccc2OCC(=O)O)c1)S(C)(=O)=O,0.378 µM
16,CCCC(Oc1ccc(Cl)cc1C#Cc1cc(S(=O)(=O)CCC)ccc1C)C(=O)O (stereo not given),0.057 µM
17,CCCS(=O)(=O)c1ccc(F)c(C#Cc2cc(Cl)ccc2OC(C)(C)C(=O)O)c1,0.26 µM
18,COc1ccc(-c2ccc(C#Cc3cc(Cl)ccc3OCC(=O)O)cc2S(C)(=O)=O)cc1,0.007 µM
19,CS(=O)(=O)Nc1cccc(C#Cc2cc(Cl)ccc2OCC(=O)O)c1,0.054 µM
20,CC1(C)C(O)c2ccc(C#Cc3cc(Cl)ccc3OCC(=O)O)cc2S1(=O)=O (stereo not given),0.033 µM
21,CN(C)C(=O)c1ccc(C#Cc2cc(Cl)ccc2OCC(=O)O)cc1,0.055 µM
22,CCCS(=O)(=O)c1ccc(C)c(C#Cc2cc(Cl)ccc2OC(C)C(=O)O)c1 (stereo not given),0.0012 µM
23,O=C(O)COc1ccccc1C#Cc1ccccc1Cl,0.747 µM
24,CCCS(=O)(=O)c1cccc(C#Cc2c(Cl)cccc2OCC(=O)O)c1,0.055 µM
25,CS(=O)(=O)c1cc(C#Cc2cc(Cl)ccc2OCC(=O)O)ccc1-c1cccc(Cl)c1,0.016 µM
26,O=C(O)COc1ccc(Cl)cc1C#Cc1cncc(S(=O)(=O)N2CCOCC2)c1,0.041 µM
